Experimental data from ChEMBL document CHEMBL5154888 (Eur J Med Chem, 2022).
Active and inactive are the calls of the source. The calls are words filed in the database; no cut-off is given here.

How the values were obtained:
[1] = molecular target: T1, Glutamate NMDA receptor; Grin1/Grin2a (Rattus norvegicus) (UniProt P35439+Q00959); test: (§1) Inhibition of eGFP-tagged rat GluN1/GluN2A transfected in human tsA201 cells assessed as weighted time constant for recovery of glycine/NMDA-induced current at 10 uM treated for 40 secs followed by application of +60 mV holding potential for 5 secs measured after 40 secs of compound removal by whole-cell patch-clamp method; assay type: cell-based; conditions: time 85.0 sec
[2] = tested on: Mus musculus; test: Upregulation of phosphorylated-Fyn levels in hippocampus of 5XFAD transgenic AD mouse model at 5 mg/kg, po by Western blot analysis; assay type: functional, organism-based
Summary of the method: (§2)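 5XFAD mice treated at 5 mg/kg/day for 4 weeks, n = 3–4 per group. Western blot quantifies GluN2A, PSD95, calbindin, p-Fyn/Fyn, p-GluN2B(Tyr1472)/GluN2B, and nuclear versus cytosolic p-CREB ratio. Values normalised to WT as 100%.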

[3] = molecular target: T1, Glutamate NMDA receptor; Grin1/Grin2a (Rattus norvegicus); test: Inhibition of eGFP-tagged rat GluN1/GluN2A transfected in human tsA201 cells assessed as blockade of glycine/NMDA-induced current at 10 uM treated for 40 secs measured at +60 mV holding potential applied for 5 secs by whole-cell patch-clamp method relative to control; assay type: cell-based; conditions: time 45.0 sec
Summary of the method: (§3)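 tsA201 cells transfected with rat GluN1, rat GluN2A and eGFP (0.5:1:1); dl-APV 200 μM added at transfection. Whole-cell recording at rt, held at −60 mV. Agonist is 100 μM NMDA + 10 μM glycine; blocker at 10 μM applied by piezo until steady state. A 5 s jump to +60 mV is made during block and again after blocker washout. Block is computed from steady-state current ratios, and recovery as current after removal over current before application.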

[4] = tested on: Mus musculus; test: Recovery of cognitive function in 5XFAD transgenic AD mouse model assessed as short term memory by measuring increased discrimination index at 5 mg/kg/day, po for 4 weeks measured after 4 days of habituation by novel object recognition test; assay type: functional, organism-based; conditions: time 32.0 day
Summary of the method: (§4)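 5XFAD mice, 6 months old, treated at 5 mg/kg/day for 4 weeks; n = 8–11 per group, with WT controls. Novel object recognition test: discrimination index from exploration time of novel versus familiar object, tested at 2 h (short-term) and 24 h (long-term).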

[5] = molecular target: T1, Glutamate NMDA receptor; Grin1/Grin2a (Rattus norvegicus); test: Inhibition of eGFP-tagged rat GluN1/GluN2A transfected in human tsA201 cells assessed as blockade of glycine/NMDA-induced current at 10 uM treated for 40 secs measured at -60 mV holding potential after returning from +60 mV application for 5 secs by whole-cell patch-clamp method relative to control; assay type: cell-based; conditions: time 45.0 sec
[6] = tested on: Mus musculus; test: Upregulation of phosphorylated-GluN2B levels at Tyr1472 residue in hippocampus of 5XFAD transgenic AD mouse model at 5 mg/kg, po by Western blot analysis; assay type: functional, organism-based; summary of the method: as §2
[7] = molecular target: T1, Glutamate NMDA receptor; Grin1/Grin2a (Rattus norvegicus); test: as §1, with “as” for “as weighted time constant for”, “method relative to control” for “method”; assay type: cell-based; conditions: time 85.0 sec; summary of the method: as §3
[8] = tested on: Mus musculus; test: Upregulation of calbindin D-28K levels in hippocampus of 5XFAD transgenic AD mouse model at 5 mg/kg, po by Western blot analysis; assay type: functional, organism-based; summary of the method: as §2
[9] = tested on: Mus musculus; test: Recovery of cognitive function in 5XFAD transgenic AD mouse model assessed as long term memory by measuring increase in discrimination index at 5 mg/kg/day, po for 4 weeks measured after 5 days of habituation by novel object recognition test; assay type: functional, organism-based; conditions: time 33.0 day; summary of the method: as §4
[10] = tested on: Mus musculus; test: Upregulation of PSD in hippocampus of 5XFAD transgenic AD mouse model at 5 mg/kg, po by Western blot analysis; assay type: functional, organism-based; summary of the method: as §2
[11] = molecular target: T1, Glutamate NMDA receptor; Grin1/Grin2a (Rattus norvegicus); test: Inhibition of eGFP-tagged rat GluN1/GluN2A transfected in human tsA201 cells assessed as weighted time constant for blockade of glycine/NMDA-induced current at 10 uM at 1 sec by whole-cell patch-clamp method; assay type: cell-based
[12] = tested on: Caenorhabditis elegans; test: Neuroprotective activity against transgenic Caenorhabditis elegans CL2355 assessed as A-beta aggregration-induced reversal of disrupted chemotaxis behaviour by measuring chemotaxis index at […] treated for 72 hrs followed by compound washout and odorant addition for 1 hr; assay type: functional, organism-based; conditions: dose 1.5 µM
[13] = tested on: Caenorhabditis elegans; test: Effect on locomotory activity in transgenic Caenorhabditis elegans CL2006 model of paralysis assessed as reduction in defective locomotion by measuring motor index at 0.1 to 10 uM by motor behaviour assay; assay type: functional, organism-based; conditions: dose 0.1-10 µM
Summary of the method: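 C. elegans CL2006 (constitutive human Aβ1–42), synchronised by hypochlorite and hatched as L1. Compounds in DMSO diluted into water, 1% DMSO final; tested at 0.1–10 μM. Treatment in liquid culture, 25–30 L1 worms per well with inactivated OP50, 4 days at 20 °C. Defective locomotion scored as motor index; N2 is the reference strain.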

[14] = molecular target: Glutamate NMDA receptor; test: Inhibition of NMDA receptor in NMDA-stimulated rat cerebellar granule neurons assessed as measuring intracellular calcium concentration in presence of glycine by Fura2-AM dye based fluorescence assay; assay type: cell-based; conditions: cerebellar granule neurone
[15] = in vitro; conditions: PAMPA
[16] = molecular target: Glutamate NMDA receptor; Grin1/Grin2a (Rattus norvegicus, UniProt P35439+Q00959); test: Inhibition of eGFP-tagged rat GluN1-1a/GluN2A transfected in human tsA201 cells assessed as inhibition glutamate-induced current measured at -65 mV holding potential applied for 10 secs by whole-cell patch-clamp method; assay type: cell-based

CC12CC3CC(C)(C1)CC(N)(C3)C2
TIME [1]: 0.00178 h
Activity [2]: Active
inhibition [3]: -3.9%
Activity [4]: Active
inhibition [5]: 86.2%
Activity [6]: Active
inhibition [7]: 93.6%
Activity [8]: Active
Activity [9]: Active
Activity [10]: Active
inhibition [11]: Active
Activity [12]: Active
Activity [13]: Active

CC(=O)c1ccc2c(c1)C1CC3(C)CC2CC(N)(C1)C3 (centres undefined)
IC50 [14]: 323 µM

CCn1cc(C(=O)O)c(=O)c2cc(F)c(N3CCNC(C)C3)c(F)c21 (centres undefined) [LOMEFLOXACIN]
Papp [15]: 0.86 ×10⁻⁶ cm/s

CC12CC3CC(N)(CC(C1)c1cc([N+](=O)[O-])ccc13)C2 (centres undefined)
IC50 [14]: 164 µM

CN(C)C12CC3CC(C)(CC(C1)c1cc([N+](=O)[O-])ccc13)C2 (centres undefined)
IC50 [14]: 309 µM

CNC1(c2ccccc2Cl)CCCCC1=O (centres undefined) [KETAMINE]
IC50 [16]: 1 µM

COc1cc2c(cc1OC)C1CC3(C)CC2CC(N)(C1)C3
IC50 [14]: 517 µM
